Reference: ChEMBL document CHEMBL2163334, “Discovery of highly potent and selective pan-Aurora kinase inhibitors with enhanced in vivo antitumor therapeutic index” (J Med Chem, 2012)
pIC50, pKd: −log10 of the molar value.

Legend:
[1] = target: T1, Aurora kinase B (Homo sapiens, UniProt Q96GD4); experiment: Binding affinity to Aurora kinase B catalytic domain by competition binding assay
[2] = test system: HCT-116; experiment: Antiproliferative activity against human HCT116 cells after 72 hrs by BrdU-based ELISA; type: functional, cell-based; conditions: HCT-116, 72 h
In short: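 HCT-116 cells in McCoy's 5A with 10% FBS and pen/strep, seeded 800 cells/well, left overnight at 37 °C, 5% CO2. Nine-point 3-fold serial dilutions in DMSO added for 72 h; BrdU colorimetric ELISA read at 450 and 690 nm. IC50 is the concentration halving proliferation; duplicate runs averaged.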

[3] = target: T1, Aurora kinase B; experiment: Inhibition of Aurora kinase B-mediated histone H3 Ser10 phosphorylation in human HCT116 cells after 2 hrs by sandwich ELISA; type: cell-based, HCT-116
In short: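 HCT-116 cells seeded 4 × 10⁴/well, 4-6 h at 37 °C, then arrested overnight (16-18 h) with nocodazole at 66 ng/mL final. Treated 2 h with nine-point 3-fold dilutions in DMSO; lysed with phosphatase inhibitor, phospho-H3 (Ser10) sandwich ELISA read at 450 nm. IC50 = 50% inhibition of phosphorylation; duplicate runs averaged.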

[4] = target: T2, Aurora kinase A (Homo sapiens, UniProt O14965); experiment: Binding affinity to Aurora kinase A catalytic domain by competition binding assay
T2 sequence (O14965 whole entry): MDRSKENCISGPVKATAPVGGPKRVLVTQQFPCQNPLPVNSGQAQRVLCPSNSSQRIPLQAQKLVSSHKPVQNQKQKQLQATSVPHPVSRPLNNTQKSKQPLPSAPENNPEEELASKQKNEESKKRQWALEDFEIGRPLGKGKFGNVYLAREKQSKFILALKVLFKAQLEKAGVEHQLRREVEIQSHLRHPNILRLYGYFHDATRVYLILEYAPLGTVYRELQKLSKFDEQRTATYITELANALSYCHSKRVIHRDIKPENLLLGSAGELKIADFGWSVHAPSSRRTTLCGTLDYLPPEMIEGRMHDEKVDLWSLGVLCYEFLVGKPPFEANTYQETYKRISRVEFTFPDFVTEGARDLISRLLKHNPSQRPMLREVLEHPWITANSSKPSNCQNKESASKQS

[5] = Clearance in Sprague-Dawley rat at 1 mg/kg, iv administered using PEG400/water as vehicle; type: ADME, organism-based; set-up: dose 1 mg/kg, route intravenous; conditions: in vivo
In short: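 SD rats fasted overnight, given 1 mg/kg iv in PEG400/water (3:1, v/v); three per arm. Blood into K3 EDTA at 5, 15, 30 min, 1, 2, 4, 6, 24 h, spun at 4 °C; plasma extracted with six volumes acetonitrile plus internal standard and quantified by LC-MS/MS (C8 column, formic acid/ACN gradient).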

T1 sequence (Q96GD4 whole entry, the tested form may be a part): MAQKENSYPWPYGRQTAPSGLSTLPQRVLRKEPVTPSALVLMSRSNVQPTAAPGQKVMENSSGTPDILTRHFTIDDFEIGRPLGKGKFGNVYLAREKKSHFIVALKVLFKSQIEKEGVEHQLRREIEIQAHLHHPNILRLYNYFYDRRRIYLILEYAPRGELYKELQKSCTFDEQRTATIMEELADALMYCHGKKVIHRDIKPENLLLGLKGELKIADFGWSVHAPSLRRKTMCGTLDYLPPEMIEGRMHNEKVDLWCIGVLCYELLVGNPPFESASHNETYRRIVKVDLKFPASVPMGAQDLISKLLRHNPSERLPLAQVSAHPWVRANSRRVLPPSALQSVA

SMILES | pKd [1] | pIC50 [2] | pIC50 [3] | pKd [4] | clearance [5] [mL/min/kg]
Cc1cc(Nc2nc(Sc3ccc(NC(=O)CN4CC[C@@H](NS(C)(=O)=O)C4)cc3)nn3cccc23)n[nH]1 | 8.49 | 6.57 | 6.44 | 7.91 | 
Cc1cc(Nc2nc(Sc3ccc(NC(=O)CN4CC[C@@H](C(=O)Nc5ccc(F)cc5)C4)cc3)nn3cccc23)n[nH]1 | 8.16 | 8.42 | 7.37 | 7.71 | 
Cc1cc(Nc2nc(Sc3ccc(NC(=O)CN4CC[C@@H](C(=O)NC5CCC5)C4)cc3)nn3cccc23)n[nH]1 | 8.48 | 8.89 | 8.03 | 8.38 | 
Cc1cc(Nc2nc(Sc3ccc(NC(=O)CN4CCC(C(=O)N5CCCC5)C4)cc3)nn3cccc23)n[nH]1 (racemic) | 8.62 | 8.54 | 8.05 | 8.06 | 
Cc1cc(Nc2nc(Sc3ccc(NC(=O)CN4CC[C@@H](C(=O)NCCN5CCOCC5)C4)cc3)nn3cccc23)n[nH]1 | 8.54 | 7.72 | 7.20 | 8.20 | 
Cc1cc(Nc2nc(Sc3ccc(NC(=O)CN4CC[C@H](O)C4)cc3)nn3cccc23)n[nH]1 | 7.83 | 6.64 | 6.38 | 7.41 | 
Cc1cc(Nc2nc(Sc3ccc(NC(=O)CN4CC[C@@H](C(=O)NC(C)(C)C)C4)cc3)nn3cccc23)n[nH]1 | 8.51 | 9.00 | 8.21 | 8.25 | 48
Cc1cc(Nc2nc(Sc3ccc(NC(=O)CN4CC[C@@H](OCCN5CCN(C)CC5)C4)cc3)nn3cccc23)n[nH]1 | 8.54 | 7.53 | 6.77 | 7.90 | 
Cc1cc(Nc2nc(Sc3ccc(NC(=O)CN4CCC(C(=O)C(C)(C)C)C4)cc3)nn3cccc23)n[nH]1 (racemic) | 8.21 | 7.90 | 7.35 | 7.77 | 
Cc1cc(Nc2nc(Sc3ccc(NC(=O)CN4CC[C@@H](OCCN5CCOCC5)C4)cc3)nn3cccc23)n[nH]1 | 8.18 | 7.75 | 7.36 | 7.96 | 

The remaining compounds from weak to strong by pKd [1], led by results:

pKd [1] | pIC50 [2] | pIC50 [3] | pKd [4] | clearance [5] [mL/min/kg] | SMILES
7.85 | 7.71 | 7.02 | 7.60 |  | Cc1cc(Nc2nc(Sc3ccc(NC(=O)CN4CC[C@@H](SC(C)(C)C)C4)cc3)nn3cccc23)n[nH]1
8.18 | 7.13 | 6.99 | 7.98 |  | Cc1cc(Nc2nc(Sc3ccc(NC(=O)CN4CC[C@@H](O)C4)cc3)nn3cccc23)n[nH]1
8.24 | 7.33 | 6.94 | 7.88 |  | Cc1cc(Nc2nc(Sc3ccc(NC(=O)CN4CC[C@@H](NC(=O)C(C)C)C4)cc3)nn3cccc23)n[nH]1
8.37 | 8.04 | 7.54 | 8.40 |  | Cc1cc(Nc2nc(Sc3ccc(NC(=O)CN4CC[C@@H](S(=O)(=O)C(C)(C)C)C4)cc3)nn3cccc23)n[nH]1
8.43 | 6.98 | 6.53 | 8.40 |  | Cc1cc(Nc2nc(Sc3ccc(NC(=O)CN4CC[C@@H](C(=O)N5CCC(O)CC5)C4)cc3)nn3cccc23)n[nH]1
8.43 | 7.97 | 7.57 | 8.29 |  | Cc1cc(Nc2nc(Sc3ccc(NC(=O)CN4CC[C@@H](OCCCN5CCOCC5)C4)cc3)nn3cccc23)n[nH]1
8.44 | 8.59 | 8.05 | 7.60 |  | Cc1cc(Nc2nc(Sc3ccc(NC(=O)CN4CC[C@@H](OC(C)(C)C)C4)cc3)nn3cccc23)n[nH]1
8.51 | 8.51 | 8.21 | 7.94 | 62 | COCCO[C@@H]1CCN(CC(=O)Nc2ccc(Sc3nc(Nc4cc(C)[nH]n4)c4cccn4n3)cc2)C1
8.51 | 8.47 | 7.92 | 8.55 |  | Cc1cc(Nc2nc(Sc3ccc(NC(=O)CN4CC[C@@H]([S+]([O-])C(C)(C)C)C4)cc3)nn3cccc23)n[nH]1 (stereo partly drawn)
8.54 | 8.49 | 8.00 | 8.19 |  | Cc1cc(Nc2nc(Sc3ccc(NC(=O)CN4CC[C@@H](C(=O)N5CCCCC5)C4)cc3)nn3cccc23)n[nH]1
8.59 | 8.41 | 7.84 | 8.40 |  | Cc1cc(Nc2nc(Sc3ccc(NC(=O)CN4CC[C@@H](C(=O)N5CCOCC5)C4)cc3)nn3cccc23)n[nH]1
8.60 | 8.66 | 8.20 | 8.20 |  | Cc1cc(Nc2nc(Sc3ccc(NC(=O)CN4CC[C@@H](C(=O)N5CCCC5)C4)cc3)nn3cccc23)n[nH]1
8.66 | 9.05 | 8.15 | 8.60 | 35 | Cc1cc(Nc2nc(Sc3ccc(NC(=O)CN4CC[C@@H](C(=O)NCC(F)(F)F)C4)cc3)nn3cccc23)n[nH]1
8.72 | 7.78 | 7.42 | 8.00 |  | Cc1cc(Nc2nc(Sc3ccc(NC(=O)CN4CC[C@H](C(=O)N5CCCC5)C4)cc3)nn3cccc23)n[nH]1
8.77 | 8.30 | 7.89 | 8.35 |  | Cc1cc(Nc2nc(Sc3ccc(NC(=O)CN4CC[C@@H](OCCO)C4)cc3)nn3cccc23)n[nH]1
